tested on: HL-60; assay: Antiproliferative activity against human HL60 cells after 72 hrs; type: functional; conditions: HL-60, 72 h
In short: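 HL-60 cells grown in RPMI-1640 with 10% heat-inactivated FBS, penicillin, streptomycin and L-glutamine. Cells seeded at 1 × 10⁵ cells/mL and exposed to a range of compound concentrations for 72 h. Total cells (trypan blue positive and negative) counted by haemocytometer. Treated/untreated cell-number ratio used to calculate GI50.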

Q: `C=C(CC)C(=O)c1ccc(OCC(=O)O)c(Cl)c1Cl` [ETHACRYNIC ACID] was tested. Which GI50 did it give?
A: The GI50 was 44.2 µM.

Q: With `C=C(C)C(=O)c1ccc(OC(C)C(=O)O)cc1Cl` (stereo not drawn) as the compound, how does the GI50 read?
A: The GI50 was over 60 µM.

Q: Which GI50 does the source give for `C=C(C)C(=O)c1ccc(OC(C)C(=O)OC)c(C)c1C` (stereo not drawn) here?
A: The GI50 was 6 µM.

Q: For `C=C(C)C(=O)c1ccc(OC(C)C(=O)O)cc1Br` (stereo not drawn), which GI50 is on record?
A: Its GI50 is over 60 µM.

Q: For `C=C(CCCC)C(=O)c1ccc(OC(C)C(=O)OC)c(C)c1C` (stereo not drawn), which GI50 is on record?
A: The GI50 was 5.2 µM.

Q: `C=C(CC)C(=O)c1ccc(OC(C)C(=O)OC)c(C)c1C` (stereo not drawn) was tested. Which GI50 did it give?
A: The GI50 was 4.6 µM.

Q: For `C=C(C)C(=O)c1ccc(OC(C)C(=O)O)cc1C` (stereo not drawn), which GI50 is on record?
A: The GI50 was over 60 µM.

Q: How did the GI50 turn out when `C=C(CC)C(=O)c1ccc(OC(C)C(=O)O)cc1Br` (stereo not drawn) was run?
A: The GI50 was over 60 µM.

Q: `C=C(CC)C(=O)c1ccc(OCC(=O)OC)c(Cl)c1Cl` was tested. Which GI50 did it give?
A: Its GI50 is 3.9 µM.

Q: `C=C(CCCC)C(=O)c1ccc(OCC(=O)O)c(C)c1C` was tested. Which GI50 did it give?
A: Its GI50 is 14.4 µM.

Q: For `C=C(CCCC)C(=O)c1ccc(OC(C)C(=O)O)c(C)c1C` (stereo not drawn), which GI50 is on record?
A: The GI50 was 12.1 µM.

Q: For `C=C(CC)C(=O)c1ccc(OCC(=O)O)cc1Cl`, which GI50 is on record?
A: The GI50 was over 60 µM.

Q: Which GI50 does the source give for `C=C(CCC)C(=O)c1ccc(OCC(=O)OC)c(C)c1C` here?
A: Its GI50 is 8.6 µM.

Q: With `C=C(CCC)C(=O)c1ccc(OC(C)C(=O)O)c(C)c1C` (stereo not drawn) as the compound, how does the GI50 read?
A: The GI50 was 11.2 µM.

Q: For `C=C(C)C(=O)c1ccc(OCC(=O)O)cc1C`, which GI50 is on record?
A: The GI50 was over 60 µM.

Q: Which GI50 does the source give for `C=C(CCC)C(=O)c1ccc(OCC(=O)O)c(C)c1C` here?
A: The GI50 was 19.3 µM.

Q: For `C=C(C)C(=O)c1ccc(OCC(=O)O)cc1Cl`, which GI50 is on record?
A: Its GI50 is over 60 µM.

Q: For `C=C(CCCC)C(=O)c1ccc(OCC(=O)OC)c(C)c1C`, which GI50 is on record?
A: Its GI50 is 8.6 µM.

Q: For `C=C(CC)C(=O)c1ccc(OC(C)C(=O)O)cc1Cl` (stereo not drawn), which GI50 is on record?
A: The GI50 was over 60 µM.

Q: With `C=C(CC)C(=O)c1ccc(OCC(=O)O)cc1C` as the compound, how does the GI50 read?
A: The GI50 was over 60 µM.

Q: How did the GI50 turn out when `C=C(CC)C(=O)c1ccc(OCC(=O)O)cc1Br` was run?
A: The GI50 was over 60 µM.

Q: For `C=C(CC)C(=O)c1ccc(OC(C)C(=O)O)cc1C` (stereo not drawn), which GI50 is on record?
A: The GI50 was over 60 µM.

Q: Which GI50 does the source give for `C=C(CCC)C(=O)c1ccc(OC(C)C(=O)OC)c(C)c1C` (stereo not drawn) here?
A: The GI50 was 5.6 µM.
